Reference: ChEMBL document CHEMBL1156772, “Synthesis, affinity profile and functional activity of potent chiral muscarinic antagonists with a pyrrolidinylfuran structure” (J Med Chem, 2010)

What was measured:
[1] = target: T1, Muscarinic acetylcholine receptor M4 (Homo sapiens, UniProt P08173); assay: Displacement of [3H]NMS from human cloned muscarinic M4 receptor expressed in CHO cells by scintillation counting; assay type: cell-based
T1 sequence (P08173 whole entry): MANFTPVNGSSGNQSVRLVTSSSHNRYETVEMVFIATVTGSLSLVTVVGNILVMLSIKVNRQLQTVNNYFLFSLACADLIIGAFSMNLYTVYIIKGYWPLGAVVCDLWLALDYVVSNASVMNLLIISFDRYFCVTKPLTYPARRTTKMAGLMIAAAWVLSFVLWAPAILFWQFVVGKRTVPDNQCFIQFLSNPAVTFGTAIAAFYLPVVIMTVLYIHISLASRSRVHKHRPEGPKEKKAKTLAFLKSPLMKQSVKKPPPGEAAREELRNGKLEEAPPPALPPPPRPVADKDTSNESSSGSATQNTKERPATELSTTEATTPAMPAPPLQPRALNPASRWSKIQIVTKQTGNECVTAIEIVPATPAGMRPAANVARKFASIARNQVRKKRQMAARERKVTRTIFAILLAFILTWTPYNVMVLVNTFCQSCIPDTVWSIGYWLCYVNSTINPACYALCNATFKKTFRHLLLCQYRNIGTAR

[2] = target: Muscarinic acetylcholine receptor M3 (Cavia porcellus) (UniProt Q8VH26); assay: Antagonist activity at muscarinic M3 receptor in guinea pig ileum assessed as effect on isotonic tension after 60 mins; assay type: functional, tissue-based
[3] = target: T2, Muscarinic acetylcholine receptor M2 (Homo sapiens, UniProt P08172); assay: Displacement of [3H]NMS from human cloned muscarinic M2 receptor expressed in CHO cells by scintillation counting; assay type: cell-based
T2 sequence (P08172 whole entry): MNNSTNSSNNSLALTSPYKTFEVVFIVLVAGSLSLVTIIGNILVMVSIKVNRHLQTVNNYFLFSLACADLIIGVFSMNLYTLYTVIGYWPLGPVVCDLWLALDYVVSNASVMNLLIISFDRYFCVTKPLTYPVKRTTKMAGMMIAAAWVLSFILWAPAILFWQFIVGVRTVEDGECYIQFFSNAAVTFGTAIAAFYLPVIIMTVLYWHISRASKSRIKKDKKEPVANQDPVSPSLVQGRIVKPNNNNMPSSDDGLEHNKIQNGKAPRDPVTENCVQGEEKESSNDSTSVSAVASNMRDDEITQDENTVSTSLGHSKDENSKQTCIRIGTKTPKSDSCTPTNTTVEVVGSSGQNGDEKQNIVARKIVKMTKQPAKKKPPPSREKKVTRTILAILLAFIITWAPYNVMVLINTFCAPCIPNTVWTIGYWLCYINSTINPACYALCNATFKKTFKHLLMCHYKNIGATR
Method in brief: (§1)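 Equilibrium radioligand binding in CHO cells expressing the human muscarinic subtype, following the authors' earlier protocol.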

[4] = target: T3, Muscarinic receptor 4 (Cavia porcellus) (UniProt Q8VH25); assay: Antagonist activity at muscarinic M4 receptor in guinea pig lung strips assessed as effect on isotonic contraction after 60 mins; assay type: functional
T3 sequence (whole entry): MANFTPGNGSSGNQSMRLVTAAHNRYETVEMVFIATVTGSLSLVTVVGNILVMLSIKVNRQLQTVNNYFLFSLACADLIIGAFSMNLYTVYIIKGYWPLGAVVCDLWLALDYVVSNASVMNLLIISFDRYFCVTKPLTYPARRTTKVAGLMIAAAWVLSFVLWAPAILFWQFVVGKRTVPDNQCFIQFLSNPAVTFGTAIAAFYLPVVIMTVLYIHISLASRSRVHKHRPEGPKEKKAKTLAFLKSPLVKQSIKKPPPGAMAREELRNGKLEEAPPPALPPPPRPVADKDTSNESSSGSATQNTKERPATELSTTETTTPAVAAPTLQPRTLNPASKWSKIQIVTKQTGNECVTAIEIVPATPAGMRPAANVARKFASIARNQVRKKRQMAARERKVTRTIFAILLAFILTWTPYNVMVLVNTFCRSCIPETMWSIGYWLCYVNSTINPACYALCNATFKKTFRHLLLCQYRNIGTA

[5] = target: Muscarinic acetylcholine receptor M3 (Homo sapiens, UniProt P20309); assay: Displacement of [3H]NMS from human cloned muscarinic M3 receptor expressed in CHO cells by scintillation counting; assay type: cell-based
[6] = target: T4, Muscarinic receptor 2 (Cavia porcellus) (UniProt Q8VH27); assay: Antagonist activity at muscarinic M2 receptor in guinea pig left atrium assessed as effect on electrically-stimulated inotropic activity after 60 mins; assay type: functional, tissue-based; conditions: Cardiac atrium
T4 sequence (whole entry): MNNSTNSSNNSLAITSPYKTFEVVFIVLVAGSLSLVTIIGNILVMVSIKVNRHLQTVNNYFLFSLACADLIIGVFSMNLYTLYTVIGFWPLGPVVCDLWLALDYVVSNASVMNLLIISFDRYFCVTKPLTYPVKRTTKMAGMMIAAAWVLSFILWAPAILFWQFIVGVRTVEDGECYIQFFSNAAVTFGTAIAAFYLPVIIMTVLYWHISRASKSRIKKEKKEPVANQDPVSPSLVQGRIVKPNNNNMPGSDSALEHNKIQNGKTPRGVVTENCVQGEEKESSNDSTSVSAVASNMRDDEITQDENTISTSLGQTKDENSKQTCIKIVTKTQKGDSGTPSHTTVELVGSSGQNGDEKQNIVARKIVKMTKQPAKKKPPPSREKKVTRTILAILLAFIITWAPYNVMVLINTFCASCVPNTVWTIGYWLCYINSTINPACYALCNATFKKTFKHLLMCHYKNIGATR

[7] = target: T5, Muscarinic acetylcholine receptor M1 (Homo sapiens, UniProt P11229); assay: Displacement of [3H]NMS from human cloned muscarinic M1 receptor expressed in CHO cells by scintillation counting; assay type: cell-based
T5 sequence (P11229 whole entry): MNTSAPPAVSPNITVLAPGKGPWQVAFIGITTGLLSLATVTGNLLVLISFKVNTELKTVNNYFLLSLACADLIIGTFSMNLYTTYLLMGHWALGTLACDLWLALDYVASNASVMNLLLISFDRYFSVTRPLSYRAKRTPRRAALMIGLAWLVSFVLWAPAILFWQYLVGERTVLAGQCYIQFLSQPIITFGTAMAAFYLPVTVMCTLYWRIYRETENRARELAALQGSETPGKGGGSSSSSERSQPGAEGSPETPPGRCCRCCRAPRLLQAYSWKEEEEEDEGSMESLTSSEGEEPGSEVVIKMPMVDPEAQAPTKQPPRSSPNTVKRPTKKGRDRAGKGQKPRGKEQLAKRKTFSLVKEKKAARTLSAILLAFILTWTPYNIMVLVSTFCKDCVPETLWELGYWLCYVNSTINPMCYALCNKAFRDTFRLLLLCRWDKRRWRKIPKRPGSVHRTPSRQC

[8] = target: T6, Muscarinic acetylcholine receptor M5 (Homo sapiens, UniProt P08912); assay: Displacement of [3H]NMS from human cloned muscarinic M5 receptor expressed in CHO cells by scintillation counting; assay type: cell-based; method in brief: as §1
T6 sequence (P08912 whole entry): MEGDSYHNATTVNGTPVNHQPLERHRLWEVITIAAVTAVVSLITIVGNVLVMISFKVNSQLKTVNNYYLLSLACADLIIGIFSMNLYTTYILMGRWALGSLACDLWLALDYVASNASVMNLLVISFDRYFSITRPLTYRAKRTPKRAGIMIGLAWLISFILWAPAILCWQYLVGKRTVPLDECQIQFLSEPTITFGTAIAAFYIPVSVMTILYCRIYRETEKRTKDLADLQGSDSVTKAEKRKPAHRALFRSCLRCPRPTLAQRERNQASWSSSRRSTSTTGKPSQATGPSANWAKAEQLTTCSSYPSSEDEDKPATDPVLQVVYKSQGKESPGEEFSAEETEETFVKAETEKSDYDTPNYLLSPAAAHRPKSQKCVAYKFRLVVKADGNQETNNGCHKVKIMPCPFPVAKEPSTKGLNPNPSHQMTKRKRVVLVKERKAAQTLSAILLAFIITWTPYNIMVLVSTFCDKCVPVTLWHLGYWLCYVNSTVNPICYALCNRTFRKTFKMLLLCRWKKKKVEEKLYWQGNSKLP

[9] = Antagonist activity at muscarinic M1 receptor in New Zealand rabbit vas deferens assessed as effect on electrically-stimulated muscle contraction after 60 mins; assay type: functional, Oryctolagus cuniculus

Muscarinic acetylcholine receptor M3, sequence (P20309 whole entry): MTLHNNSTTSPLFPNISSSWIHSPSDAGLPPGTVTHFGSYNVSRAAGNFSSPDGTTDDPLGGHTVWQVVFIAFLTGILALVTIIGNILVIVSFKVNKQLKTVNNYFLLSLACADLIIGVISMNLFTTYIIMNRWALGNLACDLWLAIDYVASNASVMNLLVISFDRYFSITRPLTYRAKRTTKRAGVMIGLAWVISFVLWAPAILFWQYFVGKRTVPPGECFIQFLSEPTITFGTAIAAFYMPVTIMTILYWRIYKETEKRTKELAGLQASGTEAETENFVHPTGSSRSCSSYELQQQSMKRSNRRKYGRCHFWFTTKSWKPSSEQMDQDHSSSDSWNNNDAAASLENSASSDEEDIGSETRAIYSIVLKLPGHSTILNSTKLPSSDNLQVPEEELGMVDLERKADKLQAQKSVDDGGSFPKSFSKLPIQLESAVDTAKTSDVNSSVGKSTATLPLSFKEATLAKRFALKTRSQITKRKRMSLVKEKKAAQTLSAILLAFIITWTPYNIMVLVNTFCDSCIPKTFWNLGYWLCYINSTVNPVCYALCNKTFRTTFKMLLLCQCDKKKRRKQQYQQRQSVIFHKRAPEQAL
Muscarinic acetylcholine receptor M3 (Cavia porcellus), sequence (Q8VH26 1-587): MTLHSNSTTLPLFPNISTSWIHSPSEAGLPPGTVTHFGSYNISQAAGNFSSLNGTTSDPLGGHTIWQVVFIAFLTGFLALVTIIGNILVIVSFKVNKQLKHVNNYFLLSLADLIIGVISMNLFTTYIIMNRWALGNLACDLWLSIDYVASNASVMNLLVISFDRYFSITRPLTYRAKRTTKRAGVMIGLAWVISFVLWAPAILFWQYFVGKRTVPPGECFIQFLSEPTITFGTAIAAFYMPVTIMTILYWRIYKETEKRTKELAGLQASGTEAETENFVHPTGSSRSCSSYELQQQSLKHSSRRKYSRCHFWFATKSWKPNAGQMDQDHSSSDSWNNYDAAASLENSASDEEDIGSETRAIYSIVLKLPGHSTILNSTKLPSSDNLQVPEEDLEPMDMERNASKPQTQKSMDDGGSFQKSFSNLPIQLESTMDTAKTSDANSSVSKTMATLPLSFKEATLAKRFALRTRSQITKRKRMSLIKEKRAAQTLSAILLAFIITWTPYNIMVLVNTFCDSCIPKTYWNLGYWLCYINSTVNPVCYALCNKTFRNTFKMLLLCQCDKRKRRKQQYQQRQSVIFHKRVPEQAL

Row | Compound | Ki [1] [nM] | pKb [2] | Ki [3] [nM] | pKb [4] | Ki [5] [nM] | pKb [6] | Ki [7] [nM] | Ki [8] [nM] | pKb [9]
1 | CN1CCCC1c1ccc(C(O)(c2ccccc2)C2CCCCC2)o1 (mixture of isomers) | 14.1 | 7.8 | 6.76 | < 5 | 7.76 | 6.98 | 1.23 | 7.08 | –
2 | C[N+]1(C)CCCC1c1ccc(C(O)(c2ccccc2)c2ccccc2)o1 (racemic) [listing 1 of 2 here] | – | 7.6 | – | 6.2 | – | 7.08 | – | – | –
3 | CN1CCCC1c1ccc(C(c2ccccc2)C2CCCCC2)o1 (mixture of isomers) | 77.6 | 7.05 | 141 | < 5 | 33.9 | 5.36 | 13.5 | 55 | –
4 | CN1CCC[C@H]1c1ccc([C@@](O)(c2ccccc2)C2CCCCC2)o1 | 3090 | 6.41 | 3240 | < 5 | 1660 | 5.95 | 1230 | 1550 | –
5 | C[N+]1(C)CCCC1c1ccc(C(O)(c2ccccc2)c2ccccc2)o1 (racemic) [listing 2 of 2 here] | 64.6 | – | 31.6 | – | 36.3 | – | 23.4 | 37.2 | –
6 | C[N+]1(C)CCCC1c1ccc(C(O)(c2ccccc2)C2CCCCC2)o1 (mixture of isomers) | 15.5 | 8.35 | 10.2 | 5.9 | 7.24 | 7.88 | 2.09 | 11.5 | –
7 | C[N+]1(C)CCC[C@H]1c1ccc([C@@](O)(c2ccccc2)C2CCCCC2)o1 | 2340 | 6.32 | 759 | < 5 | 513 | 5.92 | 331 | 871 | –
8 | C[N+]1(C)CCCC1c1ccc(C(c2ccccc2)c2ccccc2)o1 (racemic) | – | 7.59 | – | < 5 | – | 7.09 | – | – | –
9 | C[N+]1(C)CCCC1c1ccc(C(O)(c2ccccc2)c2ccccc2)o1.[I-] (mixture of isomers) | – | – | – | – | – | – | – | – | 8.46
10 | CN1CCC[C@@H]1c1ccc([C@@](O)(c2ccccc2)C2CCCCC2)o1 | 550 | 6.77 | 363 | < 5 | 324 | 6.23 | 191 | 468 | –
